# According to the RNAGym collection of RNA variant scans (doi:10.1126/science.aae0568):
# Fewer inactive variants are shown than the library holds.
# B1: tRNA (parent)
# chain: GUUCCGUUGGCGUAAUGGUAACGCGUCUCCCUCCUAAGGAGAAGACUGCGGGUUCGAGUCCCGUACGGAACG
# Variants of: B1
# Experiment: yeast fitness relative to wild type (ratio to wild type); higher = fitter; tRNA-Arg(CCU), competitive growth, 37 C, YPD
# How it was run: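 Gene amplicons from the start population and from each of six end populations were read by 100-nucleotide paired-end sequencing. Those end populations came from pooled Saccharomyces cerevisiae strains carrying tRNA-Arg(CCU) gene variants at the native locus, competed in YPD at 37°C for 24 hours. Fitness relative to wild type was worked out from changes in genotype frequencies. Genotypes needed ≥ 100 starting reads, and estimates < 0.5 were set to 0.5.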
row,Variant,yeast fitness
1,G10A A20G U35G A37G,≤ 0.5
2,G9C U54G,0.605
3,G10A C31U G38C G63A A65G G68C A69G,≤ 0.5
4,G10C C27A A42U C46G,≤ 0.5
5,G10C C24U C34G A65C,≤ 0.5
6,G10A A14U,≤ 0.5
7,G10A C11U A20G A40G C55G,≤ 0.5
8,G10A G23C C33G C55G,≤ 0.5
9,G10A G63C C66U,≤ 0.5
10,G9U G18A C46A C49G,0.552
11,G10A A15C A37C C62A,0.636
12,G10A C29U A57C,≤ 0.5
13,G10A A21C C34U,≤ 0.5
14,G9C C27G C46G A65G,≤ 0.5
15,G10C C62U,0.646
16,G10A C29A C34G A43C C60G,0.663
17,G10C C24U C29A A45U C46G U47A G50A,0.702
18,G10A A36C C62G,≤ 0.5
19,G10A C11A G67C,≤ 0.5
20,G10A G18C C33G C66G,≤ 0.5
21,G9C C29A,0.601

row,Variant,yeast fitness
1,G10A C27U A40C U47A G48C,0.585
2,G10A U13G C22G C46G,≤ 0.5
3,G10C A14U U19C C60A G68C,≤ 0.5
4,G10C A42G A57U,≤ 0.5
5,G10C C11G G50A A65C,≤ 0.5
6,G10C G12C C46G C55U,≤ 0.5
7,G10A C24A C30A C31G A43U,≤ 0.5
8,G10A A14U C31A C46A A65U,≤ 0.5
9,G10A A42G,0.656
10,G10A C27G U28G C34U C46G,0.576
11,G10A C29U C30G C34A U53C,≤ 0.5
12,G10C A14C,0.61
13,G10A G38A A57G,≤ 0.5
14,G10A G17A U19A C29U C49G,≤ 0.5
15,G10A A15U A36G U47G A65U,≤ 0.5
16,G10A C22A C46A,≤ 0.5
17,G10C A20G C24U G38C G56C C66U,≤ 0.5
18,G10C C22A C24G U53A C62U,≤ 0.5
19,G10A U16A U28A A70U,≤ 0.5
20,G10A U16C C29U,0.599
21,G10A A36C A70G,≤ 0.5

row,Variant,yeast fitness
1,G10C C30U G38A,0.531
2,G10A U16A A21C,1
3,G10C A36U G41A C66U A70C,≤ 0.5
4,G10A C55U C61A,≤ 0.5
5,G10C C33G,0.558
6,G10C C33A,0.506
7,G10C C11U A21G A40G,≤ 0.5
8,G10C A43C,0.591
9,G9C U16C A69C,0.562
10,G10C C31G A70U,0.569
11,G10A C11A G38A G52C C61A,≤ 0.5
12,G9C U16A C24U C30U C62U,≤ 0.5
13,G10A U19C G48A C49G A69U,0.594
14,G9C C22U U26C G58C G68U,≤ 0.5
15,G10C A15G U35A G44A,0.589
16,G10C A14C C24A C31G,≤ 0.5
17,G9C C62A,0.576
18,G9C C62G,0.608
19,G10C A43C C49U A69U,≤ 0.5
20,G10A C27G U28G C34U C46G G67A,≤ 0.5
21,G10A A36G,0.664

row,Variant,yeast fitness
1,G10A A36C,≤ 0.5
2,G9C U16C C30A G41C A45C C46G,≤ 0.5
3,G10A U28C C60G,≤ 0.5
4,G10A A14C G17A C22G C24G C30A,0.775
5,G9C C11A A40C A70U,0.704
6,G10A U16A A65G,0.542
7,G10A U35G A43G C46U A69U,≤ 0.5
8,G10A C34U G44A,≤ 0.5
9,G10C C22A C24G G68C,≤ 0.5
10,G10A A45G C55A,≤ 0.5
11,G10C C27G C30G G58A,0.557
12,G10C A36U,0.539
13,G9C U32G C33G G50A U53G,≤ 0.5
14,G10A C30G A65G,≤ 0.5
15,G9C G38A,0.624
16,G10A A21U C33A G68C,0.607
17,G10C G39A,0.563
18,G9C C27U C34G C60A,≤ 0.5
19,G9C G12C C33U U35A,≤ 0.5
20,G10A G48A A69C,0.628
21,G9U C11G U32G G56A,≤ 0.5
